Series [1] concerns Homo sapiens. The experiment in a line: Toxicity in patient with severe malaria assessed as pain at drug infusion site at 3 to 12 g, iv for 30 mins via infusion pump. It is filed as organism-based. The following applies: in vivo, 0.5 h.
In series [2] the test system is Homo sapiens. The experiment in a line: Toxicity in patient with severe malaria assessed as inflammation at 3 to 12 g, iv for 30 mins via infusion pump. The format is organism-based. The following applies: in vivo, 0.5 h.
Series [3] in a line: Plasma concentration in patient with severe malaria at 3 g, iv for 30 mins via infusion pump. The format is ADME, organism-based. The conditions noted are these: human. The procedure, abridged:
(§1)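 Adults with moderately severe malaria, all on IV quinine, were placed in groups of 10 per dose. L-arginine was diluted in normal saline to 10% or less and given IV through an antecubital cannula over 30 min. Plasma was taken at 8–11 time points up to 24 h, separated within 30 min and stored at −70°C. Samples were ethanol-deproteinized with norleucine as internal standard, AccQFluor-derivatized and measured by HPLC. Peak was taken after the end of infusion.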

For series [4], the system named is Homo sapiens. As to the kind of experiment: Toxicity in patient with severe malaria assessed as effect on pulse rate at 3 to 12 g, iv for 30 mins via infusion pump measured during drug infusion. The following applies: in vivo, 0.5 h. The format is organism-based.
Series [5] concerns Homo sapiens. The experiment in a line: Toxicity in patient with severe malaria assessed as effect on respiratory rate at 3 to 12 g, iv for 30 mins via infusion pump measured after drug infusion. The format is organism-based. The conditions noted are these: in vivo, 0.5 h.
A short description of series [6]: Plasma concentration in patient with severe malaria at 12 g, iv for 30 mins via infusion pump. The format is ADME, organism-based. The conditions noted are these: human. The method in brief:
as §1

The nature of series [7]: Primary phase half life in patient with severe malaria administered as iv for 30 mins via infusion pump. It is filed as ADME, organism-based. The conditions noted are these: human, in vivo, read-out: alphat1/2. The method in brief:
(§2)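 Half-lives came from a population model fitted in NONMEM (FOCE with interaction) to plasma HPLC levels from infused patients and from patients not given L-arginine. The model was two-compartment linear with first-order elimination and combined proportional and additive residual error. Baseline and natural recovery were fitted by a second-order polynomial. CV% was estimated by simulation assuming a log-normal distribution.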

Series [8] concerns Homo sapiens. The experiment in a line: Toxicity in patient with severe malaria assessed as effect on respiratory rate at 3 to 12 g, iv for 30 mins via infusion pump measured during drug infusion. The following applies: in vivo, 0.5 h. It is filed as organism-based.
Series [9] deals with Homo sapiens. The experiment in a line: Toxicity in patient with severe malaria assessed as effect on pulse rate at 3 to 12 g, iv for 30 mins via infusion pump measured after drug infusion. It is filed as organism-based. The conditions noted are these: in vivo, 0.5 h.
Series [10] deals with Homo sapiens. As to the kind of experiment: Toxicity in patient with severe malaria assessed as decrease of systolic blood pressure at 3 to 6 g, iv for 30 mins via infusion pump. The format is organism-based, Artery. The conditions noted are these: in vivo, 0.5 h. The method in brief: (§3)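 In adults with malaria on IV quinine, 10 per dose, systolic and diastolic blood pressure were recorded at baseline and immediately at the end of a 30-min IV L-arginine infusion (in saline, 10% or less). They were followed afterward to check return to baseline. Mean change was given with 95% CI and P value.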

Series [11] is described as follows: Plasma concentration in patient with severe malaria at 6 g, iv for 30 mins via infusion pump. The format is ADME, organism-based. The following applies: human. The procedure, abridged: as §1
The nature of series [12]: Terminal half life in patient with severe malaria administered as iv for 30 mins via infusion pump. The format is ADME, organism-based. The conditions noted are these: human, in vivo, read-out: beta t1/2 (converted). The procedure, abridged: as §2
The test system of series [13] is Homo sapiens. The experiment in a line: Toxicity in patient with severe malaria assessed as decrease of diastolic blood pressure at 12 g, iv for 30 mins via infusion pump. It is filed as organism-based, Artery. The following applies: in vivo, 0.5 h. The method in brief: as §3
In series [14] the test system is Homo sapiens. The experiment in a line: Toxicity in patient with severe malaria assessed as decrease of diastolic blood pressure at 3 to 6 g, iv for 30 mins via infusion pump. It is filed as organism-based, Artery. The following applies: in vivo, 0.5 h. The procedure, abridged: as §3
Series [15] concerns Homo sapiens. As to the kind of experiment: Toxicity in patient with severe malaria assessed as decrease of systolic blood pressure at 12 g, iv for 30 mins via infusion pump. The following applies: in vivo, 0.5 h. It is filed as organism-based, Artery. The procedure, abridged: as §3

The results in this text go back to ChEMBL document CHEMBL1687716, “Pharmacokinetics of L-arginine in adults with moderately severe malaria” (Antimicrob Agents Chemother, 2008).

Turning to `N=C(N)NCCC[C@H](N)C(=O)O` [ARGININE], the Activity entry with Homo sapiens [1], in the series with Homo sapiens [2], in the series with Homo sapiens [4], with Homo sapiens [5], with Homo sapiens [8] and in the series with Homo sapiens [9] was “Non-toxic” throughout. Further, the Activity result in the series on Homo sapiens [10] is “Non-toxic”; in the series with Homo sapiens [13] it was 5 mmHg; with Homo sapiens [14], “Non-toxic”; with Homo sapiens [15], 5 mmHg. For the same molecule, the concentration at 0.5 h in [3] was found to be 288 µM; in [6] it was 1310 µM; in series [11], 809 µM. Also, the half-life in series [7] was 0.25 h; in series [12], 3.75 h.
